Measured values: ChEMBL document CHEMBL1255566, “Rigid analogues of the α2-adrenergic blocker atipamezole: small changes, big consequences” (J Med Chem, 2010)

Assays:
[1] = molecular target: T1, Alpha-2A adrenergic receptor (Homo sapiens) (UniProt P08913); test: Antagonist activity at human adrenergic alpha2A receptor expressed in CHO cells assessed as inhibition of adrenaline-induced [35S]GTPgammaS binding after 30 mins by scintillation counting; type: functional, cell-based
T1 sequence (whole entry): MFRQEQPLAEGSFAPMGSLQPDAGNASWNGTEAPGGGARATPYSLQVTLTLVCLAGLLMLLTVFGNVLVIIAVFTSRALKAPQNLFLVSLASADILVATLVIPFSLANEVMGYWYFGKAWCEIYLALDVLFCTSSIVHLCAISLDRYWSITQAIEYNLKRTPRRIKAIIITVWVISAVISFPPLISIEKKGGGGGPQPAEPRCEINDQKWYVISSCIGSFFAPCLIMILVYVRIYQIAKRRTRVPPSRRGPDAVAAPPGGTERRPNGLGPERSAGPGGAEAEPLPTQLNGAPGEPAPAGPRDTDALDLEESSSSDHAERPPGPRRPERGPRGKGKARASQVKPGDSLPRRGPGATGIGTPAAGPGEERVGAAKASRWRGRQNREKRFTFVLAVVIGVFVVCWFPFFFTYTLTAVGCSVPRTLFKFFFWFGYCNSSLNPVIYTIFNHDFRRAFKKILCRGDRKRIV
Summary of the method: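 Inhibition of adrenaline-stimulated [35S]GTPγS binding in CHO cells expressing human α2A receptors. Compounds were also run alone to check for any stimulation of [35S]GTPγS binding. Antagonist potency is reported as pKB, taken as the potency that inhibits 50% of adrenaline-induced binding.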

[2] = molecular target: T2, Alpha-1B adrenergic receptor (Homo sapiens, UniProt P35368); test: Displacement of [3H]-prazosin from human adrenergic alpha-1b receptor expressed in CHO cells after 120 mins by liquid scintillation counting; type: cell-based
T2 sequence (P35368 whole entry): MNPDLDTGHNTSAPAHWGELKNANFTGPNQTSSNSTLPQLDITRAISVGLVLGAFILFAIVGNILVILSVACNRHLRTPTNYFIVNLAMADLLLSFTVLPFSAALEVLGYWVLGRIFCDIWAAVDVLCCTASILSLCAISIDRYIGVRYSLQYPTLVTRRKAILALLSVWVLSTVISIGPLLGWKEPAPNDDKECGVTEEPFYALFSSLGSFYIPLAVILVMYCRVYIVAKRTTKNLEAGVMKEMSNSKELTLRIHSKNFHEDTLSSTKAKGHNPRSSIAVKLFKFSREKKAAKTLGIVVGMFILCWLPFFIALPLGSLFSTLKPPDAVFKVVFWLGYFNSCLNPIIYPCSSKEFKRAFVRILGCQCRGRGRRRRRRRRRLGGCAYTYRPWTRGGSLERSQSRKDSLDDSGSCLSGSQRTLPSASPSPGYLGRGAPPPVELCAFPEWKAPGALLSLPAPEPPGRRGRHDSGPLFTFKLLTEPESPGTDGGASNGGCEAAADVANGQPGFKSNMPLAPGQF
Summary of the method: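 Competition binding at human α1b receptors stably expressed in CHO cells. Affinity values are means ± SEM of at least two experiments, each in duplicate.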

[3] = molecular target: T3, Alpha-2A adrenergic receptor (Homo sapiens, UniProt P08913); test: Displacement of [3H]-RX821002 from human adrenergic alpha2A receptor expressed in rat C6 cells after 120 mins by liquid scintillation counting; type: cell-based
T3 sequence (P08913 whole entry): T1 sequence (whole entry)
Summary of the method: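 Competition binding at human α2A receptors expressed in C6 glial cells. Affinity values are means ± SEM of at least two experiments, each in duplicate.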

[4] = molecular target: T4, Alpha-2B adrenergic receptor (Homo sapiens, UniProt P18089); test: Displacement of [3H]-RX821002 from human adrenergic alpha2B receptor expressed in rat C6 cells after 120 mins by liquid scintillation counting; type: cell-based
T4 sequence (P18089 whole entry): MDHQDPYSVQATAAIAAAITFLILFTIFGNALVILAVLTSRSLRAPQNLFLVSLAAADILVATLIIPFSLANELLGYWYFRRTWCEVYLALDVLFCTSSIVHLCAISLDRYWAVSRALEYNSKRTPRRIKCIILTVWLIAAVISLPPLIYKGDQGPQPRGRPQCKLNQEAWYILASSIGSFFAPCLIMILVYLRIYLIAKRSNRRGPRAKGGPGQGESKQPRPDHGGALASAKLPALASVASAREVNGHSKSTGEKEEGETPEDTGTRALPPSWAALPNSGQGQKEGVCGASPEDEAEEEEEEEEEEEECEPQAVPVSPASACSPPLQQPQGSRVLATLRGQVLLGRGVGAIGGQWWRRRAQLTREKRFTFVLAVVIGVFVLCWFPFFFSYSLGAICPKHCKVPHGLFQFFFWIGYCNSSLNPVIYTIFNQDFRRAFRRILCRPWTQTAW

[5] = molecular target: T5, Alpha-2C adrenergic receptor (Homo sapiens, UniProt P18825); test: Displacement of [3H]-RX821002 from human adrenergic Alpha-2C receptor expressed in rat C6 cells after 120 mins by liquid scintillation counting; type: cell-based
T5 sequence (P18825 whole entry): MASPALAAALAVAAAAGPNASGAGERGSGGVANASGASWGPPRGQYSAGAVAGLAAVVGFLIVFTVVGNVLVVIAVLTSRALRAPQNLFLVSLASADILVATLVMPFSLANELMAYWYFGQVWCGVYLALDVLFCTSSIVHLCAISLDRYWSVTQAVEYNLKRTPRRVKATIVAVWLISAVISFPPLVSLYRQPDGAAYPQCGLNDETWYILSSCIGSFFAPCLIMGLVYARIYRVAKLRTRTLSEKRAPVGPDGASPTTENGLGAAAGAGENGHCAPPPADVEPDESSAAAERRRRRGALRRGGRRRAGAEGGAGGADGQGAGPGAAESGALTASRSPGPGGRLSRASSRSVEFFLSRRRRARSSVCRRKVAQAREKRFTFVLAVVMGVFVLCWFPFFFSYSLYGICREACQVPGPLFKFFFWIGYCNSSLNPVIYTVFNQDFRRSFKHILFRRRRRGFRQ

Mus musculus [6] = test: Antihypothermic activity in ip dosed NMRI mouse assessed as inhibition of guanabenz-induced hypothermia administered 5 mins before guanabenz challenge measured after 25 mins; type: functional
Summary of the method: (§1)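 Mice got the compound by intraperitoneal injection or oral gavage before guanabenz challenge, and reversal of guanabenz-induced hypothermia was scored. Five animals were tested per dose. ED50 is the dose giving an inhibitory effect in 50% of guanabenz-treated animals, with 95% confidence limits.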

Mus musculus [7] = test: Antihypothermic activity in po dosed NMRI mouse assessed as inhibition of guanabenz-induced hypothermia administered 35 mins before guanabenz challenge measured after 25 mins; type: functional; summary of the method: as §1
Mus musculus [8] = test: Ratio of ED50 for santihypothermic activity in po dosed NMRI mouse to ED50 for antihypothermic activity in ip dosed NMRI mouse; type: functional
Summary of the method: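 Guanabenz-induced hypothermia in mice, five animals per dose. ED50 (the dose inhibiting hypothermia in 50% of guanabenz-treated animals) was obtained after oral gavage and after intraperitoneal injection, and the ratio po/ip was then calculated.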

Mus musculus [9] = test: Increase of normetanephrine level in NMRI mouse cortex at 10 mg/kg, ip after 1 hr microwave irradiation; type: functional; details: route intraperitoneal
Summary of the method: (§2)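 Single intraperitoneal dose; mice were killed by head-focused microwave irradiation 1 h later. Frontal cortex normetanephrine, an extracellular noradrenaline metabolite, was measured and expressed as increase relative to control animals, giving dose-response data across 0.16 to 10 mg/kg.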

Mus musculus [10] = test: Increase of normetanephrine level in NMRI mouse cortex at 0.16 to 10 mg/kg, ip after 1 hr microwave irradiation; type: functional; details: dose mg/kg 0.16-10; route intraperitoneal; summary of the method: as §2
Rattus norvegicus [11] = test: Cardiotoxicity in pithed Sprague-Dawley rat assessed as increase of diastolic pressure at > 0.63 ug/kg, iv; type: toxicity, organism-based; details: in vivo, 0.00063 mg/kg
Rattus norvegicus [12] = test: Cardiotoxicity in pithed Sprague-Dawley rat assessed as increase of diastolic pressure at 2.5 ug/kg, iv in presence of prazosin; type: toxicity, organism-based; details: in vivo, 0.0025 mg/kg
Rattus norvegicus [13] = test: Cardiotoxicity in pithed Sprague-Dawley rat assessed as increase of diastolic pressure at 2.5 ug/kg, iv in presence of rauwolscine; type: toxicity, organism-based; details: in vivo, 0.0025 mg/kg
Rattus norvegicus [14] = test: Cardiotoxicity in anesthetized Sprague-Dawley rat assessed as increase of diastolic pressure at up to 0.16 ug/kg, iv; type: toxicity, organism-based; details: in vivo, 0.00016 mg/kg
Rattus norvegicus [15] = test: Cardiotoxicity in anesthetized Sprague-Dawley rat assessed as increase of diastolic pressure at 10 ug/kg, iv; type: toxicity, organism-based; details: in vivo, 0.01 mg/kg
Mus musculus [16] = test: Increase of normetanephrine level in ip dosed NMRI mouse cortex after 1 hr microwave irradiation; type: functional, organism-based; summary of the method: as §2
[17] = Mus musculus, NMRI, ip, read-out: ED50
[18] = Mus musculus, NMRI, po, read-out: ED50

CCC1(c2c[nH]cn2)Cc2ccc(F)cc2C1 (configuration not stated) [FIPAMEZOLE]
pKb [1]: 7.84 | Ki [2]: 2090 nM | Ki [3]: 7.24 nM | Ki [4]: 6.76 nM | Ki [5]: 13.8 nM | ED50 (Mus musculus [6]; [17]): 0.47 mg/kg | ED50 (Mus musculus [7]; [18]): 1.87 mg/kg | Ratio ED50 (Mus musculus [8]): 4 | Activity (Mus musculus [9]): 247%

c1ccc2c(c1)C[C@]1(c3cnc[nH]3)C[C@H]21 (stereo in doubt; (+)-1)
Ki [2]: 3.55 nM | Ki [3]: 0.0794 nM | Ki [4]: 0.275 nM | Ki [5]: 0.263 nM | ED50 (Mus musculus [6]): 0.02 mg/kg | ED50 (Mus musculus [7]): 0.07 mg/kg | Ratio ED50 (Mus musculus [8]): 3.5 | Activity (Mus musculus [10]): 3096% | Activity (Rattus norvegicus [11]): Toxic | Activity (Rattus norvegicus [12]): Toxic | Activity (Rattus norvegicus [13]): Non-toxic | Activity (Rattus norvegicus [14]): Non-toxic | Activity (Rattus norvegicus [15]): 26 mmHg

CNCCCN1c2ccccc2CCc2ccccc21 [DESIPRAMINE]
Activity (Mus musculus [9]): 223%

c1ccc2c(c1)C[C@]1(c3c[nH]cn3)C[C@H]21 (stereo in doubt; (+)-1)
pKb [1]: 9.64 | Activity (Mus musculus [16]): Dose-dependent effect

CCC[C@H]1c2ccccc2[C@H]2C[C@]21c1c[nH]cn1 (relative stereo)
pKb [1]: 8.7 | Ki [2]: 8.91 nM | Ki [3]: 0.851 nM | Ki [4]: 2.29 nM | Ki [5]: 1.48 nM | ED50 (Mus musculus [6]; [17]): 0.1 mg/kg | ED50 (Mus musculus [7]; [18]): 0.12 mg/kg | Ratio ED50 (Mus musculus [8]): 1.2

CCC1(c2c[nH]cn2)Cc2ccccc2C1 [ATIPAMEZOLE]
pKb [1]: 8.05 | ED50 (Mus musculus [6]; [17]): 0.19 mg/kg | ED50 (Mus musculus [7]; [18]): 1.95 mg/kg | Ratio ED50 (Mus musculus [8]): 10.3 | Activity (Mus musculus [9]): 258%

C[C@]12CC1(c1c[nH]cn1)Cc1ccccc12 (single isomer, unassigned)
pKb [1]: 8.66 | Ki [2]: 39.8 nM | Ki [3]: 0.447 nM | Ki [4]: 0.912 nM | Ki [5]: 2.82 nM | ED50 (Mus musculus [6]; [17]): 0.06 mg/kg | ED50 (Mus musculus [7]; [18]): 0.66 mg/kg | Ratio ED50 (Mus musculus [8]): 11

CCC[C@H]1[C@@H]2c3ccccc3C[C@]12c1c[nH]cn1
pKb [1]: 9.24 | Ki [2]: 3.55 nM | Ki [3]: 0.407 nM | Ki [4]: 0.347 nM | Ki [5]: 0.437 nM | ED50 (Mus musculus [6]; [17]): 0.1 mg/kg | ED50 (Mus musculus [7]; [18]): 0.33 mg/kg | Ratio ED50 (Mus musculus [8]): 3.3

CCO[C@H]1c2ccccc2[C@H]2C[C@]21c1c[nH]cn1 (relative stereo)
pKb [1]: 8.36 | Ki [2]: 39.8 nM | Ki [3]: 3.31 nM | Ki [4]: 9.77 nM | Ki [5]: 10.2 nM | ED50 (Mus musculus [6]; [17]): 0.16 mg/kg | ED50 (Mus musculus [7]; [18]): 0.03 mg/kg | Ratio ED50 (Mus musculus [8]): 0.2
